High-throughput results from PubChem BioAssay.
Lipid droplet: inhibitors of hepatocyte lipid droplet formation, primary screen, imaging, high-throughput imaging, BODIPY stain. AML12 mouse hepatocytes, oleate lipid droplets. inhibition, % at 6.5 µM. 240,000 tested, 0.4% active. AID 1656, 2009;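 active = lipid droplet intensity inhibited by at least 50%, with more than 500 cells counted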
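Assay system: AML12 hepatocytes (mouse); Probe or stimulus: oleic acid at 100 µM to induce lipid droplet formation; Dosing: compound at 6.5 µM only; Schedule: compound with oleate, overnight; Detection: fluorescence imaging, 20x objective, two fields per well; Measure: % inhibition of lipid droplet signal.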
MEKK2 WT-MEK5: modulators of MEK5 binding to wildtype MEKK2, primary screen, biochemical, multiplex bead flow cytometry, Alexa488-MEK5. Mitogen-activated protein kinase kinase kinase 2 (Homo sapiens), Q9Y2U5. Alexa488-MEK5 binding to MEKK2 WT; actives lie on both sides. binding response (% of control), % at 10 µM. 290,000 tested, 1.1% active. AID 1531, 2009; in the data active = binding response below about 67% or above about 130%
MEKK2 mut-MEK5: MEK5 binding signal on mutant MEKK2 PB1, primary screen, biochemical, multiplex bead flow cytometry, Alexa488-MEK5 | Alexa488-MEK5 binding to MEKK2 mutant | percent response, % at 10 µM | 290,000 tested, 0.35% active | AID 1530, 2009; in the data active = percent response above about 24%, passing the limit was not always enough
MEKK3 PB1 HTS: modulators of MEKK3-MEK5 PB1 binding, primary screen, biochemical, wildtype MEKK3, multiplex bead flow cytometry, Alexa488-MEK5 | Mitogen-activated protein kinase kinase kinase 3 (Homo sapiens), Q99759 | bead-based flow cytometry, Alexa488-MEK5 binding to MEKK3; actives lie on both sides; 0 = blocked by unlabeled MEK5, 100 = vehicle | binding response (% of control), % at 10 µM | 290,000 tested, 1.4% active | AID 1529, 2009;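 active = binding response more than 3 SD above or below the average of its plate-row segment, actives on both sides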;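 note: Alexa488 bead fluorescence after subtracting the streptavidin-only scavenger bead signal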
Target sequence (Q99759 whole entry, looked up): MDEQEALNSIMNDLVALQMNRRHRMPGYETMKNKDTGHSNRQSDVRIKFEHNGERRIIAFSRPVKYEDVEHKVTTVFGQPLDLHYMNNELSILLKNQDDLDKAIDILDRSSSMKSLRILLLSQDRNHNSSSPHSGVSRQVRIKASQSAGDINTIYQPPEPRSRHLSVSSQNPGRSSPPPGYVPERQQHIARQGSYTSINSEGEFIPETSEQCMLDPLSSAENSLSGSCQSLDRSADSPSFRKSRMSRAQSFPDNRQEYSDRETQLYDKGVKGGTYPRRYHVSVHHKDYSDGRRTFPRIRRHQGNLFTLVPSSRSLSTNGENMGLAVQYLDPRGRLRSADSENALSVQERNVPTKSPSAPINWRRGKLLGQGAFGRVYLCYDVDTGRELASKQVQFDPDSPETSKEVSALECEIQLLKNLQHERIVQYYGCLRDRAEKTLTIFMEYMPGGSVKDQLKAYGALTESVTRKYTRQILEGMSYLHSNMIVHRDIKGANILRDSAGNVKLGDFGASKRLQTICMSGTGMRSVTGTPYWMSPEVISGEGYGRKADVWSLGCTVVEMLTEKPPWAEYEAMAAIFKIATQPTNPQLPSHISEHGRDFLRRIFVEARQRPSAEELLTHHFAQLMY
MEKK2wt confirm: modulators of MEK5 binding to wildtype MEKK2, confirmation, biochemical, single concentration, multiplex bead flow cytometry | shares compounds with MEKK3 PB1 HTS | Alexa488-MEK5 binding to MEKK2 WT; actives lie on both sides | 5,900 tested, 2.4% active | binding response (% of control), % at 10 µM | AID 1892, 2009; in the data active = binding response below about 16% or above about 210%; inactive = in between
MEKK2mut-MEK5: mutant MEKK2 PB1-MEK5 binding signal retest – biochemical, single concentration, multiplex bead flow cytometry, confirmation | shares compounds with MEKK3 PB1 HTS | Alexa488-MEK5 binding to MEKK2 mutant | 5,900 tested, 2% active | percent response, % at 10 µM; in the data active = percent response mostly above about 71%, no sharp cut-off; inactive = mostly below about 38%;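 note: higher means compound restores mutant binding toward wildtype level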
MEKK3-MEK5 inh: MEKK3 wild-type PB1 binding to MEK5, inhibitors, confirmation, biochemical, bead multiplex flow cytometry, single concentration, wildtype. shares compounds with MEKK3 PB1 HTS. Alexa488-MEK5 binding to MEKK3; hits give low values. binding response (% of control), % at 10 µM. 5,900 tested, 1.8% active;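 active = binding response below 72% of control, or above a set upper limit, though filed actives all read lower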;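 note: 100% = DMSO only wells and 0% = binding blocked by excess unlabeled MEK5; lower values mean stronger disruption of MEK5 binding to MEKK3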
* hit, by the source's call; [ ] = dose if it differs, or a comment. Sampled rows, rich in hits. Any-hit rate of the full collection: about 2.6%.

Screening O=S(=O)(c1cccc(F)c1)N1CCN(Cc2ccc3c(c2)OCO3)CC1 returned Lipid droplet -3.3, MEKK2 WT-MEK5 68.0, MEKK2 mut-MEK5 -7.0, MEKK3 PB1 HTS 58.0*[inhibitor], MEKK2wt confirm 104.0, MEKK2mut-MEK5 10.0 and MEKK3-MEK5 inh 107.0.
O=C(CSc1ccc2nnc(-c3ccc(Cl)cc3)n2n1)N1CCCc2ccccc21 was read as Lipid droplet -30.8, MEKK2 WT-MEK5 97.0, MEKK2 mut-MEK5 -1.0 and MEKK3 PB1 HTS 112.0.
For COc1cc(/C=N/Nc2nc(N3CCCC3)nc(N3CCCC3)n2)ccc1OCc1ccccc1F the results were Lipid droplet 21.2, MEKK2 WT-MEK5 88.0, MEKK2 mut-MEK5 -23.0 and MEKK3 PB1 HTS 74.0.
For COc1cc(C(=O)Nc2ccc(NC(C)=O)cc2)ccc1OCc1ccccc1 the results were Lipid droplet 3.0, MEKK2 WT-MEK5 98.0, MEKK2 mut-MEK5 -42.0 and MEKK3 PB1 HTS 97.0.
NC(=O)c1ccc(NS(=O)(=O)c2ccc3ccccc3c2)cc1 was read as Lipid droplet 12.2, MEKK2 WT-MEK5 100.0, MEKK2 mut-MEK5 11.0 and MEKK3 PB1 HTS 100.0.
`CCOC(=O)/C=c1\s/c(=C\c2ccc3cc(OC)ccc3c2)c(=O)n1CC(=O)NCc1ccc2c(c1)OCO2` gave MEKK2 WT-MEK5 105.0, MEKK2 mut-MEK5 8.0 and MEKK3 PB1 HTS 101.0.
Screening Cc1ccc(Sc2nc(C)cc(C)c2S(C)(=O)=O)cc1 returned MEKK2 WT-MEK5 95.0, MEKK2 mut-MEK5 -10.0, MEKK3 PB1 HTS 82.0*[inhibitor], MEKK2wt confirm 104.0, MEKK2mut-MEK5 -1.0 and MEKK3-MEK5 inh 100.0.
O=C(Nc1nnc(-c2cccs2)s1)C1CC1 was read as Lipid droplet 9.6, MEKK2 WT-MEK5 86.0, MEKK2 mut-MEK5 -13.0 and MEKK3 PB1 HTS 97.0.
Screening CC(=O)Nc1ccc(S(=O)(=O)NCc2ccc(C)cc2)cc1 returned Lipid droplet -9.7, MEKK2 WT-MEK5 122.0, MEKK2 mut-MEK5 7.0, MEKK3 PB1 HTS 126.0*, MEKK2wt confirm 97.0, MEKK2mut-MEK5 -3.0 and MEKK3-MEK5 inh 95.0.
`OC(COC(c1ccccc1)c1ccccc1)CN1CCc2ccccc2C1` (stereo not drawn) gave Lipid droplet -34.7, MEKK2 WT-MEK5 102.0, MEKK2 mut-MEK5 6.0 and MEKK3 PB1 HTS 103.0.
CC/C(=C\c1oc2cc3ccccc3cc2[n+]1CC)Nc1ccccc1 was read as Lipid droplet -46.0, MEKK2 WT-MEK5 389.0*, MEKK2 mut-MEK5 464.0*, MEKK3 PB1 HTS 135.0*, MEKK2wt confirm 92.0, MEKK2mut-MEK5 -88.0*[inhibitor] and MEKK3-MEK5 inh 81.0.
COc1ccc(S(=O)(=O)N2CCCCCC2)cc1NC(=O)c1c2c(nc3ccccc13)CCN(Cc1ccccc1)C2 was read as Lipid droplet -15.1, MEKK2 WT-MEK5 107.0, MEKK2 mut-MEK5 -1.0 and MEKK3 PB1 HTS 105.0.
Screening COC(=O)CNC(=O)Cc1c(C)n(C(=O)c2ccc(Cl)cc2)c2ccc(OC)cc12 returned Lipid droplet -7.2, MEKK2 WT-MEK5 95.0, MEKK2 mut-MEK5 -7.0 and MEKK3 PB1 HTS 91.0.
For CCOC(=O)c1ccc(N2C(=O)Cc3ccccc3C2=O)cc1 the results were Lipid droplet 3.6, MEKK2 WT-MEK5 98.0, MEKK2 mut-MEK5 -4.0 and MEKK3 PB1 HTS 102.0.
For Cc1ccc2nc(/C(C#N)=C\c3ccc(N4CCOCC4)o3)[nH]c2c1 the results were Lipid droplet 19.9, MEKK2 WT-MEK5 46.0*[inhibitor], MEKK2 mut-MEK5 26.0*, MEKK3 PB1 HTS 103.0, MEKK2wt confirm 112.0, MEKK2mut-MEK5 12.0 and MEKK3-MEK5 inh 108.0.
Screening COc1ccc2oc(C(=O)Nc3ccc(S(=O)(=O)N(C)C4CCN(C)CC4)cc3)c(C)c2c1 returned Lipid droplet -4.0, MEKK2 WT-MEK5 157.0*, MEKK2 mut-MEK5 17.0, MEKK3 PB1 HTS 107.0, MEKK2wt confirm 159.0, MEKK2mut-MEK5 28.0 and MEKK3-MEK5 inh 105.0.
`Cc1cc(C)nc(SCC(=O)n2c3c(c4ccccc42)CCCC3)n1` gave Lipid droplet 23.3, MEKK2 WT-MEK5 106.0, MEKK2 mut-MEK5 0.0, MEKK3 PB1 HTS 153.0*, MEKK2wt confirm 105.0, MEKK2mut-MEK5 5.0 and MEKK3-MEK5 inh 104.0.
Screening COc1ccc(OC)c(-n2c(=S)[nH]c3c(sc(=S)n3-c3ccccc3)c2=O)c1 returned Lipid droplet -5.7, MEKK2 WT-MEK5 98.0, MEKK2 mut-MEK5 -2.0 and MEKK3 PB1 HTS 98.0.
CCOC(=O)C1=CN(c2cccc(F)c2)C=C(C(=O)OCC)C1c1cc(OC)c(O)c([N+](=O)[O-])c1 was read as Lipid droplet 17.8, MEKK2 WT-MEK5 85.0, MEKK2 mut-MEK5 -7.0 and MEKK3 PB1 HTS 86.0.
CCCCCCCCCCOC(=O)Cn1c(COc2ccc(OC)cc2)[n+](C)c2ccccc21 was read as Lipid droplet -99.9, MEKK2 WT-MEK5 256.0*, MEKK2 mut-MEK5 80.0*, MEKK3 PB1 HTS 120.0, MEKK2wt confirm 266.0*, MEKK2mut-MEK5 79.0* and MEKK3-MEK5 inh 108.0.
C/C(=N\Nc1cc(N2CCCCC2)nc(C)n1)c1ccc(Br)cc1 was read as Lipid droplet -11.2, MEKK2 WT-MEK5 183.0*, MEKK2 mut-MEK5 45.0*, MEKK3 PB1 HTS 118.0, MEKK2wt confirm 159.0, MEKK2mut-MEK5 29.0 and MEKK3-MEK5 inh 105.0.
`COc1ccc2c(c1)C(=O)/C(=C/C=C/c1ccccc1)CC2` gave Lipid droplet -2.0, MEKK2 WT-MEK5 71.0*[inhibitor], MEKK2 mut-MEK5 -1.0, MEKK3 PB1 HTS 90.0, MEKK2wt confirm 86.0, MEKK2mut-MEK5 -7.0 and MEKK3-MEK5 inh 99.0.
`COc1ccc(/C=C/c2cc(C(F)(F)F)on2)cc1` gave Lipid droplet 5.8, MEKK2 WT-MEK5 57.0, MEKK2 mut-MEK5 -23.0, MEKK3 PB1 HTS 50.0*[inhibitor], MEKK2wt confirm 112.0, MEKK2mut-MEK5 7.0 and MEKK3-MEK5 inh 105.0.
`Cc1c(Cl)cccc1NC(=O)c1ccc(-n2ccnc2)nc1` gave MEKK2 WT-MEK5 50.0*[inhibitor], MEKK2 mut-MEK5 -14.0, MEKK3 PB1 HTS 49.0*[inhibitor], MEKK2wt confirm 103.0, MEKK2mut-MEK5 3.0 and MEKK3-MEK5 inh 100.0.
